Measurements: article PMC5565762 (International Journal for Parasitology: Drugs and Drug …, 2017)

What was measured:
[1] = test system: redox biosensor hGrx-roGFP2 in bloodstream T. b. brucei; test: Intracellular redox changes in T. brucei redox reporter cell line; format: cell-based, Trypanosoma brucei brucei; details: for oxidation of the biosensor: 4 h, 0.54 μM 13, 1.49 μM 15, 78 nM suramin, 25 μM menadione
Method in brief: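 The strain 427 line 449 bloodstream reporter line expresses hGrx-roGFP2, induced with 1 μg/mL oxytetracycline for 24 h. Parasites at 2 × 10^6/mL were treated for 4 h at 37 °C with test compound, 25 μM menadione, 78 nM suramin or 1% DMSO. A parallel sample then received 1 mM DTT for 15 min. Cells were stained with PI (2 μg/mL) and GFP (530/40 nm) was read on PI-negative cells by flow cytometry. Values are % biosensor reduction versus DMSO without DTT; triplicates, SD.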

Bloodstream T. b. brucei [2] = test: Glucose consumption; format: cell-based, Trypanosoma brucei brucei; details: compound at its EC50, 4 h
Method in brief: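 Bloodstream T. b. brucei were seeded at 5.3–5.8 × 10^6 parasites/mL in HMI-9 with 10% FBS (37 °C, 5% CO2). They were exposed for 4 h to test compound at a fixed concentration, or to suramin 78 nM, ebselen 5 μM, tri-thiazol 0.31 μM or 1% DMSO vehicle. Viable cells were counted in a Neubauer chamber, cells were spun down at 2000 g for 10 min, and supernatant glucose was measured on an analyzer. Consumption is given as g/L per million cells per hour; triplicates, SD.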

[3] = test system: Bloodstream T. b. brucei (strain 427) cell line 449; test: Viability assay of bloodstream trypanosomes; format: cell-based; details: Trypanosoma brucei, 24 h
Method in brief: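 Bloodstream parasites at 5 × 10^5 cells/mL in HMI-9 with 10% FBS received test compound (5 μM final; nifurtimox 15 μM) or 1% DMSO, in triplicate, for 24 h at 37 °C and 5% CO2. Cells were diluted into PBS with 1% glucose, stained with propidium iodide (2 μg/mL) and counted by flow cytometry. Viability is the % of the DMSO-control cell count. EC50 came from 7-point curves (triplicates) fitted to a sigmoidal Hill equation; SD.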

[4] = test system: murine macrophages (cell line J774); test: Viability assay of murine macrophages; format: cell-based; details: murine macrophages vs T. b. brucei
Method in brief: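 J774 murine macrophages were grown in DMEM with 10% FBS, penicillin and streptomycin at 37 °C in 5% CO2. Cells were exposed to 7 concentrations of test compound, each in triplicate, for 24 h, and viability was measured with WST-1 reagent as % of DMSO-treated control. EC50 was derived by fitting a sigmoidal Hill equation; SD.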

Bloodstream T. b. brucei [5] = test: Inhibition of glucose uptake; format: cell-based, Trypanosoma brucei brucei; details: 30 min

**Q.** Which results are given for `CC1=CC(=O)c2ccccc2C1=O` [menadione]?
**A.** oxidation of the biosensor [1]: 60%; reversal of biosensor oxidation by DTT ([1]; after 4 h treatment, 15 min with 1 mM DTT): fully reversible

**Q.** With `Cc1ccc(C(=O)Nc2ccc(S(=O)(=O)O)c3cc(S(=O)(=O)O)cc(S(=O)(=O)O)c23)cc1NC(=O)c1cccc(NC(=O)Nc2cccc(C(=O)Nc3cc(C(=O)Nc4ccc(S(=O)(=O)O)c5cc(S(=O)(=O)O)cc(S(=O)(=O)O)c45)ccc3C)c2)c1` [suramin] as the compound, how does the “oxidation of the biosensor” value [1] read?
**A.** The value was “did not induce redox changes”.

**Q.** And the “capacity to metabolize glucose compared to the control condition” value (Bloodstream T. b. brucei [2]; vs DMSO)?
**A.** The value was under 30%.

**Q.** With `O=c1c2ccccc2[se]n1-c1ccccc1` [ebselen] as the compound, how does the “reduction of glucose consumption vs vehicle” value (Bloodstream T. b. brucei [2]) read?
**A.** Its value is 44%.

**Q.** What about the “anti-proliferative activity with respect to the DMSO control” value (Bloodstream T. b. brucei [2]; not statistically significant) of the same compound?
**A.** Its value is “some anti-proliferative activity”.

**Q.** `CC1CS(=O)(=O)CCN1/N=C/c1ccc([N+](=O)[O-])o1` (centres unmarked) [NFX, nifurtimox] was tested. Which EC50 ([3]; read-out: EC50 against T. b. brucei) did it give?
**A.** Its EC50 is about 10 µM.

**Q.** What about the viability at 15 µM ([3]; read-out: Parasite survival) of the same compound?
**A.** The viability at 15 µM was 28.2 ± 5.5%.

**Q.** And the “selectivity index (SI)” value [4]?
**A.** The value was about 10.

**Q.** And the “glucose uptake compared to vehicle treated cells” value (Bloodstream T. b. brucei [5]; 5X EC50 (13 2.7 μM, 15 7.45 μM, nifurtimox 50 μM))?
**A.** Its value is “A similar outcome”.

**Q.** With `O=C(CCc1ccc(O)cc1)c1c(O)cc(O)cc1O` [phloretin] as the compound, how does the “reduction of glucose uptake” value (Bloodstream T. b. brucei [5]; 500 μM) read?
**A.** Its value is 63%.
